Compounds with a hit are over-represented: about 3.7% of the library has one in this group of screens.
rCAG RNA binder: r(CAG) repeat RNA binding; inhibition, % at 3 µM; hit rate 1.3% among 370,000; AID 651821; TO-PRO-1 dye displacement fluorescence;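 active means inhibition above the plate cutoff, the mean of all test compounds on that plate plus 3 SD, cut at about 35% in these data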;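 further: 0% = DMSO alone and 100% = 100 µM mitoxantrone as full dye displacement; higher means more dye released from RNA so lower well fluorescence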
core dimer inh: blocks dimerization of HCV core protein; inhibition, % at 5 µM; AID 1899; TR-FRET GST/Flag-core106 dimerization, 1536-well; hit rate 0.33% among 300,000;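 active means inhibition above the mean of all tested compounds plus 3 SD, set per screening campaign, cut at about 45% in these data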
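System – GST-tagged and Flag-tagged HCV core protein residues 1-106 · Repeats – one well for each compound · Technique – TR-FRET 671 and 617 nm emission · Doses – one concentration, 5 µM, in 0.5% DMSO · Times – 4 h, 22.5 °C incubation · Also added – Eu donor and XL665 acceptor anti-tag antibodies · Measure – percent inhibition of core106 dimerization signal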
TAAR1 ag: agonists of human TAAR1; Q96RJ0; CHO RD-HGA16 TAAR1, Fluo-8 calcium fluorescence; vehicle wells 0%, saturating PEA agonist 100%; activation, % at 3 µM; hit rate 0.99% among 360,000; AID 624467;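 active means activation above the mean activation of all test compounds in the run plus 3 SD, cut at about 38% in these data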
Target sequence (Q96RJ0 whole entry, looked up): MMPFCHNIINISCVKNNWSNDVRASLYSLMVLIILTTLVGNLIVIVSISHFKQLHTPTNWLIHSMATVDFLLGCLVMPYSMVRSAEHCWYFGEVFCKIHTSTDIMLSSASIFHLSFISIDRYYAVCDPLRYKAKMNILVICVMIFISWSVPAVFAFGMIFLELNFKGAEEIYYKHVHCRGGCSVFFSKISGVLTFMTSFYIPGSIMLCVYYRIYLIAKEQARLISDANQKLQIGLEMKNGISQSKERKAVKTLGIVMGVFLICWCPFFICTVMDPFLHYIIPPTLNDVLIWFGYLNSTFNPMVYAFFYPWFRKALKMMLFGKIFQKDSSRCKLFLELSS
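System: CHO-derived RD-HGA16 cells with stable Gα16 and human TAAR1 / Times: 17-24 h plating, Fluo-8 75 min 37 °C, 30 min RT / Technique: calcium-sensitive Fluo-8 signal, excitation 470-495, emission 515-575 nm / Measure: % activation relative to PEA EC100 response / Benchmarks: DMSO and PEA EC100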
TAAR1 antagonist: human TAAR1 antagonism; Q96RJ0; CHO RD-HGA16 TAAR1, Fluo-8 calcium fluorescence, antagonist; inhibition, % at 3 µM; hit rate 1.5% among 360,000; AID 624466;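 active means inhibition above a per-plate cutoff, the mean inhibition of test compounds on that plate plus 3 SD, cut at about 49% in these data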;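 further: 0% = DMSO plus EC80 beta-PEA response and 100% = DMSO alone without agonist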
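System: CHO RD-HGA16 cells bearing hTAAR1. Reagent: EC80 β-phenethylamine stimulus. Schedule: seeding 17-24 h prior, 75-min 37 °C, 30-min RT dye loading. Signal: Fluo-8 intracellular calcium dye fluorescence, real-time kinetic reads. Read-out: % inhibition from peak post-agonist over basal fluorescence ratio. Benchmarks: vehicle wells and EC80 agonist wells. Replicates: n of 1.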
NS3 helicase inh: inhibitors of Hepatitis C virus NS3 helicase | NS3 helicase DNA unwinding, Cy5 molecular beacon fluorescence | inhibition, % at 10.9 µM | hit rate 0.56% among 290,000 | AID 1800;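 active means inhibition above the mean of all tested compounds plus 3 SD, set per campaign, cut at about 35% in these data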;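 further: 0% = DMSO wells and 100% = thioflavine S control wells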
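test system = hepatitis C virus NS3 helicase domain fragment enzyme | reagent = annealed dual-labelled DNA beacon duplex, ATP-started | times = 1 h at 25 °C | detection = Cy5 fluorescence, 0 and 60 min reads | read-out basis = percent inhibition from t60/t0 fluorescence ratio | control set = DMSO and thioflavine S | replication = one well per compound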
rCAG binder conf: r(CAG) RNA repeat binding, confirmation; AID 652065; hit rate 70% among 4,300; inhibition, % at 3 µM; shares compounds with rCAG RNA binder; TO-PRO-1 dye displacement fluorescence;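 active means inhibition above a per-plate cutoff, the mean inhibition of sample wells plus 3 SD, cut at about 35% in these data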;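 further: loss of TO-PRO-1 fluorescence as compound displaces dye from 1x1 AA loop RNA; 0% = DMSO only wells and 100% = 100 µM mitoxantrone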
DNA CAG counter: disrupts DNA CAG TO-PRO-1 complex, flagging rCAG hits; shares compounds with rCAG RNA binder; d(CAG) DNA oligo TO-PRO-1 dye displacement, fluorescence; inhibition, % at 3 µM; hit rate 94% among 4,300;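 active means inhibition above its plate's cutoff, the mean test-well inhibition plus 3 SD, cut at about 4.8% in these data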;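 further: 0% = DNA dye mix with DMSO and 100% = 100 µM mitoxantrone; hits displace the dye from DNA and so lower well fluorescence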
Starred values were filed as active, the others as inactive.

`O=c1nc(/C=C/c2ccc(-c3ccc(F)cc3)o2)cc(C(F)(F)F)[nH]1` gave core dimer inh 13 and NS3 helicase inh 7.
Screening O=C(O)CCCCCN1C(=O)/C(=C\c2ccc(-c3ccc(Cl)cc3)o2)SC1=S returned rCAG RNA binder 3, core dimer inh 4, TAAR1 ag 1, TAAR1 antagonist 9 and NS3 helicase inh 25.
O=S(=O)(Nc1ccc(N=Nc2ccc(O)c3ccccc23)cc1)c1ccccc1 was read as rCAG RNA binder 67*, core dimer inh 16, TAAR1 ag 2, TAAR1 antagonist 16, NS3 helicase inh 4, rCAG binder conf 65* and DNA CAG counter 32*.
COc1ccc(Cc2nnc(SCC(=O)Nc3ccccc3)[nH]c2=O)cc1 was read as rCAG RNA binder 13, core dimer inh 5, TAAR1 ag 3 and TAAR1 antagonist -1.
`O=C(N/N=C/c1cc(Br)c(O)c(Br)c1)c1cc2c(ccc3ccccc32)o1` gave rCAG RNA binder 96*, TAAR1 ag -1, TAAR1 antagonist 13, NS3 helicase inh 13, rCAG binder conf 78* and DNA CAG counter 46*.
COc1ccc(C2=NS(=O)(=O)N(C)C(C(=O)NC(C)c3ccccc3)=C2)cc1OC (stereo not drawn) was read as rCAG RNA binder 4, core dimer inh 0, TAAR1 ag 2, TAAR1 antagonist 14 and NS3 helicase inh 2.
For CCCC[C@@H]1C=C(C(=O)O)[C@H](c2ccc(Cl)c(Cl)c2)N1S(=O)(=O)c1ccc(C)cc1 the results were rCAG RNA binder 80*, TAAR1 ag 0, TAAR1 antagonist 29, rCAG binder conf 69* and DNA CAG counter 34*.
For CC(C)NC(=O)c1onc(CSc2cccc3ccccc23)c1C(=O)O the results were rCAG RNA binder 36*, core dimer inh -4, TAAR1 ag 1, TAAR1 antagonist 4, NS3 helicase inh 25, rCAG binder conf 30 and DNA CAG counter 7.2*.
For CC(=O)NS(=O)(=O)c1ccc(NC(=O)c2ccc3c(c2)C(=O)N(CCC(C)C)C3=O)cc1 the results were rCAG RNA binder 58*, core dimer inh 16, TAAR1 ag 3, TAAR1 antagonist 1, NS3 helicase inh 30, rCAG binder conf 59* and DNA CAG counter 19*.
`CC(C)(C)c1ccc(S(=O)(=O)N2CCCC(C(=O)NCCN3CCC(Cc4ccccc4)CC3)C2)cc1` (stereo not drawn) gave rCAG RNA binder 3.
For O=C(Cc1ccccc1F)N1CCC(n2nnc3ncccc32)CC1 the results were rCAG RNA binder 3.
For O=C(COC(=O)c1cccc(NS(=O)(=O)c2ccc(F)c(F)c2)c1)NC(=O)NC1CCCC1 the results were rCAG RNA binder 36*, core dimer inh 5, TAAR1 ag 1, TAAR1 antagonist -36, NS3 helicase inh -14, rCAG binder conf 26 and DNA CAG counter 5.0*.
Screening Cc1onc(-c2ccccc2)c1C(=O)NC(=S)NNC(=O)c1ccncc1 returned rCAG RNA binder 4, core dimer inh 1, TAAR1 ag 0, TAAR1 antagonist -2 and NS3 helicase inh -10.
For C[C@@H]1OCN(C)[C@H]2C[C@H]3c4[nH]c5cccc(-c6ccccc6)c5c4CCN3C[C@@H]12 the results were rCAG RNA binder 5.
CCc1nc(N2CCN(C(=O)c3ccco3)CC2)c2c3c(sc2n1)CCCC3 was read as rCAG RNA binder -5, core dimer inh 10, TAAR1 ag 15, TAAR1 antagonist 22 and NS3 helicase inh -8.
Screening O=C(Nc1ccc(F)cc1)OC1CC2CC1[C@H]1CCCCN1C2 (stereo partly drawn) returned rCAG RNA binder 8.
`O=C(NCCc1c[nH]c2ccccc12)c1ccc(Sc2ccccc2Cl)c([N+](=O)[O-])c1` gave rCAG RNA binder 13.
For O=C(COc1ccccc1Cl)Nc1ccc(C(=O)O)cc1NC(=O)COc1ccccc1Cl the results were rCAG RNA binder 67*, core dimer inh 5, TAAR1 ag 0, TAAR1 antagonist -8, NS3 helicase inh -6, rCAG binder conf 53* and DNA CAG counter 19*.
For CCOC(=O)C1=C(C)N=c2s/c(=C/c3ccc(OCC(=O)O)cc3)c(=O)n2C1c1cc(OC)c(OC)c(OC)c1 (stereo not drawn) the results were rCAG RNA binder 42*, core dimer inh 15, TAAR1 ag 2, TAAR1 antagonist -9, NS3 helicase inh 1, rCAG binder conf 74* and DNA CAG counter 37*.
`Fc1cccc(Cc2c(-c3cccc(Br)c3)nc3ccc(Br)cn23)c1` gave rCAG RNA binder 55*, TAAR1 ag -1, TAAR1 antagonist 4, rCAG binder conf 7 and DNA CAG counter 4.
Screening O=C(CCCN1C(=O)/C(=C\c2cccs2)SC1=S)Nc1ccc(O)cc1C(=O)O returned rCAG RNA binder 60*, core dimer inh -1, TAAR1 ag 2, TAAR1 antagonist -44, NS3 helicase inh -5, rCAG binder conf 60* and DNA CAG counter 23*.
Screening COc1ccc(OC)c(NC(=O)CSc2ncnc3sc(C)cc23)c1 returned rCAG RNA binder 72*, TAAR1 ag 18, TAAR1 antagonist 11, rCAG binder conf 64* and DNA CAG counter 34*.
For Cc1ccc(-n2nc3ccc(NC(=O)/C=C/c4ccco4)cc3n2)cc1 the results were rCAG RNA binder 38*, core dimer inh 46, TAAR1 ag 1, TAAR1 antagonist 9, NS3 helicase inh 25, rCAG binder conf 19 and DNA CAG counter 11*.
For COC(=O)c1cc(-c2ccc(C)c3ccccc23)c(=O)n2c1CCC2 the results were rCAG RNA binder 1.
For COC(=O)C1CN(CCc2ccccc2)CCS(=O)(=O)N1Cc1ccc(OC)cc1 (stereo not drawn) the results were rCAG RNA binder 6.
For O=C(NCc1ccccc1)OCCN1C(=O)CCC12CCC(c1ccccc1)CC2 (stereo not drawn) the results were rCAG RNA binder 0.
CCN=C1NC(c2ccc(F)cc2)C(C(=O)OC)=C(C)N1Cc1ccccc1C(F)(F)F (stereo not drawn) was read as rCAG RNA binder 4, TAAR1 ag 14 and TAAR1 antagonist -9.
Screening CCOc1ccc(N2CSC3=C(C#N)C(c4ccco4)CC(=O)N3C2)cc1 (stereo not drawn) returned rCAG RNA binder 69*, core dimer inh 78*, TAAR1 ag 10, TAAR1 antagonist 3, NS3 helicase inh 14, rCAG binder conf 48* and DNA CAG counter 17*.
O=C(CSc1nc(O)cc(=O)n1-c1ccccc1)Nc1nc2ccccc2s1 was read as rCAG RNA binder 44*, core dimer inh 7, TAAR1 ag -1, TAAR1 antagonist 3, NS3 helicase inh 7, rCAG binder conf 52* and DNA CAG counter 19*.

Screening data: PubChem, The Scripps Research Institute Molecular Screening Center
